Screening data deposited in PubChem by Broad Institute.
A selection: hits, their analogues and other compounds. The true share with any hit is near 5.9%.
KDM4C inh – KDM4C (human) demethylase inhibition. Q9H3R0. 96,000 compounds, 0.15% hits. inhibition, % at 12.5 µM. GST-KDM4C 2-372, H3K9me3 peptide, LANCE TR-FRET;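 active = mean replicate inhibition above about 25%, with at least 55% of replicates also reaching it, limit read from the data, passing the limit was not always enough; inconclusive = only one of those two conditions met; inactive = neither condition met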
Target sequence (Q9H3R0 2-372 limits assumed): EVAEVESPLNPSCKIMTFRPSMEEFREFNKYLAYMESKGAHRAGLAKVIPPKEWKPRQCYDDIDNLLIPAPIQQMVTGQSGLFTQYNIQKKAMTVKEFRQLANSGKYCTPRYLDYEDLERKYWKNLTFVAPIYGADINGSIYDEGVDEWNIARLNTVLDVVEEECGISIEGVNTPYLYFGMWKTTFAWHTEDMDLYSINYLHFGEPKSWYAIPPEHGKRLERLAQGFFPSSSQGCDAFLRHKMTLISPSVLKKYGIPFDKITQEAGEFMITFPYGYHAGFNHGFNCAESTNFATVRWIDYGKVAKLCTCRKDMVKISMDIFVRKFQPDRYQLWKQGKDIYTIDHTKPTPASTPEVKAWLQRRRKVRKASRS
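reagent = H3K9me3 peptide substrate, Fe(II), 2-oxoglutarate | system = GST-tagged GASC-1 (JMJD2C) catalytic fragment, aa 2-372 | amount = enzyme final amount 10 nM | read-out = Fall in 671/618 emission ratio as inhibition | medium = HEPES buffer, pH 7.5, plus ascorbate | schedule = 30 min reaction, 60 min detection, RT | measured by = LANCE TR-FRET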
Pf Dd2 inh – inhibitors of Plasmodium falciparum Dd2 growth. P. falciparum Dd2 growth, SYBR Green, 72 h; hits give low values. activity change, % at 10 µM. 94,000 compounds, 2.3% hits. AID 1159554; in the data active = activity change below about -80%; inconclusive = no clear call, values can overlap the other calls
T cruzi growth-1 – inhibitors of T. cruzi proliferation; T. cruzi beta-gal in NIH3T3, GalScreen luminescence, 90 h; inhibition, % at 8.34 µM; AID 624255; 77,000 compounds, 5.9% hits;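 active = mean inhibition above about 93%, with at least 55% of replicates each passing it, limit read from the data, passing the limit was not always enough; inconclusive = only one of those two conditions holds; inactive = neither condition holds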
IDH1 mut inh – blocks human IDH1 R132H reductase activity; O75874; diaphorase/resazurin fluorescence, 60 min; inhibition, % at 10 µM; 70,000 compounds, 0.18% hits; AID 624101; in the data active = inhibition above about 34%; inconclusive = no clear call, values can overlap the other calls; inactive = below about 11%;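 also: 0% = DMSO and 100% = no enzyme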
T cruzi growth-2 – Trypanosoma cruzi proliferation inhibition; shares compounds with T cruzi growth-1; T. cruzi beta-gal in NIH3T3, GalScreen luminescence, 90 h; inhibition, % at 8.35 µM; 5,600 compounds, 72% hits; AID 651739;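 active = mean replicate inhibition above about 95% and at least 55% of replicates individually reaching it, limit read from the data; inconclusive = only one of the two criteria is met; inactive = neither criterion is met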
T cruzi growth-3 – inhibitors of T. cruzi proliferation | shares compounds with T cruzi growth-1 | T. cruzi beta-gal in NIH3T3, GalScreen luminescence, 90 h | inhibition, % at 2.09 µM | 5,600 compounds, 21% hits;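 active = mean inhibition above about 95%, with at least 55% of replicates also reaching it, limit read from the data; inconclusive = meets just one of the two conditions; inactive = meets neither condition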;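 also: plate controls were neutral control median for no effect and positive control median for full effect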
NIH3T3 tox – NIH/3T3 (mouse) viability loss; shares compounds with T cruzi growth-1; NIH/3T3 viability, CellTiter-Glo ATP luminescence, 90 h; cytotoxicity (signal decrease), % at 8.35 µM; 5,600 compounds, 14% hits;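 active = mean signal decrease across replicates above about 35% based on untreated-well scatter, with enough replicates individually passing, limit read from the data; inconclusive = no rule stated though some were filed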;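 also: 0% = median of neutral control wells and 100% = median of positive control wells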
3T3 cytotox 2 – cytotoxicity in mouse NIH/3T3 fibroblasts; inhibition, % at 24.9 µM; NIH/3T3 viability, CellTiter-Glo ATP luminescence, 90 h; 5,600 compounds, 56% hits; shares compounds with T cruzi growth-1;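 active = mean loss of cell viability signal at or above a set limit, and enough replicates individually reaching it; inconclusive = meets only the mean limit or only the replicate share; inactive = meets neither condition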;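 also: 0% = median of neutral control wells and 100% = median of positive control wells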
* = called active by the depositor; u = inconclusive; x = no result given.

SMILES	KDM4C inh	Pf Dd2 inh	T cruzi growth-1	IDH1 mut inh	T cruzi growth-2	T cruzi growth-3	NIH3T3 tox	3T3 cytotox 2
CCc1ccc(-n2c(C)nnc2SCC(=O)Nc2ccc(Cl)cc2Cl)cc1	x	x	x	-0.1	x	x	x	x
Cc1cccnc1NC(=O)COc1ccc(Cl)cc1Cl	x	x	x	1.5	x	x	x	x
C[C@@H]1CN([C@H](C)CO)C(=O)c2cccc(NS(=O)(=O)c3ccccc3)c2O[C@H]1CN(C)Cc1ccc(C(=O)Nc2ccccc2N)cc1	0.0	-77.5	x	x	x	x	x	x
C[C@@H]1CN([C@H](C)CO)S(=O)(=O)c2ccc(C#CCN(C)C)cc2O[C@H]1CN(C)Cc1ccccn1	4.2	-51.8	u	1.4	97.4*	74.2	16.5	25.6*
COc1ccc(NC(=O)N(C)C[C@H]2Oc3cc(-c4ccc(C)cc4)ccc3S(=O)(=O)N([C@@H](C)CO)C[C@H]2C)cc1	-1.1	-75.5	105.6*	-0.9	107.8*	70.0	-18.5	13.0
COc1ccc(C#Cc2ccc([C@H]3[C@H]4CN(C(=O)Nc5ccccc5)CCCCN4[C@H]3CO)cc2)cc1	-0.6	-77.4	119.0*	x	108.0*	56.1	18.9	21.7
C[C@H](CO)N1C[C@H](C)[C@@H](CN(C)C(=O)Nc2cccc3ccccc23)Oc2c(NC(=O)Nc3ccc(C(F)(F)F)cc3)cccc2C1=O	0.0	-33.8	97.1*	x	104.0*	48.8	29.9	103.2*
C[C@@H]1CCCCO[C@@H](CN(C)Cc2ccccc2)[C@H](C)CN([C@H](C)CO)C(=O)c2cc(NC(=O)Nc3ccccc3)ccc2O1	-0.2	-76.2	103.0*	-4.3	105.9*	70.4	7.9	104.8*
CO[C@H]1CN(C)C(=O)c2ccc(NC(=O)C3CC3)cc2OC[C@H](C)N(C(=O)c2cccnc2)C[C@H]1C	-0.2	19.7	-31.1	0.0	x	x	x	x
C[C@H](CO)N1C[C@H](C)[C@H](CN(C)S(=O)(=O)c2cccs2)Oc2ncc(C#Cc3cccc(F)c3)cc2C1=O	-3.4	-39.4	97.7*	x	110.1*	68.7	1.5	5.0
CCS(=O)(=O)N1CCCCN2[C@@H](CO)[C@H](c3ccc(C#Cc4ccccc4OC)cc3)[C@@H]2C1	-2.2	-14.6	114.2*	x	110.4*	94.8	24.8	82.6*
COc1ccccc1NC(=O)N1CCCCN2[C@@H](CO)[C@H](c3ccc(-c4ccccc4)cc3)[C@@H]2C1	x	2.0	102.1*	x	99.5*	74.1	45.5*	103.5*
CO[C@H]1CN(C)C(=O)c2ccc(NC(=O)C3CC3)cc2OC[C@@H](C)N(C(=O)c2cccnc2)C[C@@H]1C	-0.4	-0.9	108.6*	-0.5	-18.0	-18.2	-11.7	-3.9
C[C@@H]1CN([C@@H](C)CO)S(=O)(=O)c2ccc(-c3cccc(C#N)c3)cc2O[C@@H]1CN(C)C(=O)Nc1ccccc1F	0.3	-33.0	109.9*	x	97.3*	87.7	48.4*	68.3*
CCn1c(SCC(=O)Nc2c(Cl)cc(Cl)cc2Cl)nnc1-c1ccccc1F	x	x	x	-0.5	x	x	x	x
C[C@@H]1CN([C@@H](C)CO)S(=O)(=O)c2ccc(-c3ccncc3)cc2O[C@H]1CN(C)C	-0.9	10.7	98.2*	-6.6	97.1*	14.7	1.9	19.4
C[C@@H]1CN([C@H](C)CO)C(=O)Cc2cc(NC(=O)Nc3cccc4ccccc34)ccc2O[C@H]1CN(C)Cc1ccc2c(c1)OCO2	-0.3	7.8	u	2.1	106.8*	53.2	21.8	22.0
Cc1ccc(S(=O)(=O)Nc2ccc3c(c2)C(=O)N([C@@H](C)CO)C[C@@H](C)[C@@H](CN(C)C(=O)Nc2ccc(F)cc2)OCCCC[C@@H](C)O3)cc1	-0.9	-77.1	105.3*	0.7	104.3*	64.4	-2.8	-15.6
CNC[C@@H]1OCCCC[C@@H](C)Oc2ccc(NC(=O)Nc3ccc4c(c3)OCO4)cc2C(=O)N([C@H](C)CO)C[C@@H]1C	1.2	24.9	95.5*	x	17.9	3.0	9.1	18.4
CCCC(=O)N1CCC2(CC1)CN(Cc1ccccc1F)[C@H](CO)c1c2c2ccc(OC)cc2n1C	-0.8	u	x	x	x	x	x	x
COc1cc(OC)cc(-c2nnc(SCC(=O)NC3CC4CCC3C4)o2)c1 (stereo not given)	x	x	x	-0.5	x	x	x	x
C/C=C/c1ccc2c(c1)O[C@H](CN(C)C(=O)Nc1ccc(C(F)(F)F)cc1)[C@@H](C)CN([C@@H](C)CO)S2(=O)=O	-1.1	-10.2	100.7*	-1.1	87.7	80.7	72.6*	97.9*
C/C=C/c1cnc2c(c1)C(=O)N([C@@H](C)CO)C[C@@H](C)[C@@H](CN(C)Cc1ccccc1F)O2	-3.8	6.6	x	0.1	x	x	x	x
C[C@@H]1CN([C@@H](C)CO)C(=O)c2cc(/C=C/c3ccccc3)cnc2O[C@H]1CN(C)Cc1ccccc1F	-3.4	-38.1	127.2*	-0.2	u	107.9*	4.8	105.0*
COCCN(C[C@@H]1N[C@@H](CO)[C@H]1c1ccc(-c2cccc(F)c2)cc1)C(C)=O	0.9	8.0	u	x	27.4	-2.9	-12.1	13.7
SMILES	KDM4C inh	Pf Dd2 inh	T cruzi growth-1	IDH1 mut inh	T cruzi growth-2	T cruzi growth-3	NIH3T3 tox	3T3 cytotox 2
N#C[C@H]1[C@@H](c2ccc(/C=C/c3ccccc3)cc2)[C@@H](CO)N1C(=O)C1CC1	-0.5	41.2	u	x	106.2*	40.3	19.8	34.8*
CC(C)C#Cc1ccc2c(c1)O[C@@H](CN(C)CC1CCOCC1)[C@H](C)CN([C@@H](C)CO)S2(=O)=O	0.7	-51.7	86.3	0.3	x	x	x	x
CC(C)N(CCC#N)S(=O)(=O)c1ccccc1[N+](=O)[O-]	x	x	x	0.0	x	x	x	x
O=C(Nc1ccccc1)N1C[C@@H]2[C@H](c3ccccc31)[C@@H](CO)N2CC1CCCC1	0.8	-19.2	-18.6	x	x	x	x	x
OC[C@@H]1Nc2ccc(-c3ccccc3)cc2[C@H]2[C@@H]1CCN2Cc1ccc(F)cc1	0.1	-61.3	104.9*	x	103.6*	111.3*	11.7	102.6*
OC[C@H]1[C@H](c2ccc(C#CC3(O)CCCC3)cc2)[C@H]2CN(Cc3cccnc3)CCCCN21	0.3	-4.3	85.2	x	x	x	x	x
Cc1ccc(NC(=O)COc2ccccc2)c(NC(=O)c2ccccc2I)c1	x	x	x	-0.2	x	x	x	x
